The values below come from ChEMBL document CHEMBL1765076, “17,20-Lyase inhibitors. Part 3: Design, synthesis, and structure-activity relationships of biphenylylmethylimidazole derivatives as novel 17,20-lyase inhibitors” (Bioorg Med Chem, 2011).

In test [1] the target is T1, Steroid 17-alpha-hydroxylase/17,20 lyase (Rattus norvegicus, UniProt P11715).
T1 sequence (P11715 whole entry): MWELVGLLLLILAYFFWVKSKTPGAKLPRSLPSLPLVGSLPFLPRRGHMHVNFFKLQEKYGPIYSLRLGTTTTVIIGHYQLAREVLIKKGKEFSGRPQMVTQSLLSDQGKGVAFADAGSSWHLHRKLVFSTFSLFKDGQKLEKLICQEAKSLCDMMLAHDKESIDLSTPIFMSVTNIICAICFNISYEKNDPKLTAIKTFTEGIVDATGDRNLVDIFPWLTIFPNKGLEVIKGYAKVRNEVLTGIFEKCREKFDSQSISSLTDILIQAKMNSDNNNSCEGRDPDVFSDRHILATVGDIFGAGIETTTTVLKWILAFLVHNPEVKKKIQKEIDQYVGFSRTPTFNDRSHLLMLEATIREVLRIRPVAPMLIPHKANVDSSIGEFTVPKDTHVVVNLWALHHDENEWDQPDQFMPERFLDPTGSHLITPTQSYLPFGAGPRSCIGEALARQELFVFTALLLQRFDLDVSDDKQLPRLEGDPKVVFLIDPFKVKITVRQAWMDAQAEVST
The test can be described thus: Inhibition of 17,20 lyase activity in Sprague-Dawley rat testicular microsomes. Details: species or system Testis. The gist of the method: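 Testicular microsomes came from 13-week-old male SD rats, prepared by homogenisation and centrifugation. Reactions contained 75 mM phosphate (pH 7.4), 7 µg microsomal protein, 10 nM [1,2-3H]-17α-hydroxyprogesterone, 5 mM NADPH and 1–1000 nM compound (final concentrations; DMF stocks diluted in water). Incubation was 15 min at 37 °C, stopped with ethyl acetate. IC50 is the concentration halving product formation.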

Test [2] concerns the target Cytochrome P450 3A4 (Homo sapiens, UniProt P08684). The test can be described thus: Inhibition of human CYP3A4 after 30 mins. Type of test: ADME.
The target of test [3] is T2, Steroid 17-alpha-hydroxylase/17,20 lyase (Homo sapiens, UniProt P05093).
T2 sequence (P05093 whole entry): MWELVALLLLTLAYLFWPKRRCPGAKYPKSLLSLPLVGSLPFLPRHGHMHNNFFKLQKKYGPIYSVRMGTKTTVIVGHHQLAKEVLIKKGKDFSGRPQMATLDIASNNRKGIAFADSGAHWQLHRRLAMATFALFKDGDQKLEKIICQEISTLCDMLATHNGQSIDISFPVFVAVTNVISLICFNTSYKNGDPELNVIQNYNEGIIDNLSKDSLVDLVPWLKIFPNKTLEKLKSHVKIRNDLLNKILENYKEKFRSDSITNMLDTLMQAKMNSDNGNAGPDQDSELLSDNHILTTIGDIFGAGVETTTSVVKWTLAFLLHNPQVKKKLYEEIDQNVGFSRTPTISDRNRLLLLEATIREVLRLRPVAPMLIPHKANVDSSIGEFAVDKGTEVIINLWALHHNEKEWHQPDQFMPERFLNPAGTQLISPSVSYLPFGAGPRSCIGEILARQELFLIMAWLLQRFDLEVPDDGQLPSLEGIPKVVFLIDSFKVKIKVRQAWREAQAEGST
The test can be described thus: Inhibition of human 17,20 lyase activity.

The species named for test [4] is Homo sapiens. As to the kind of experiment: Ratio of IC50 for human CYP3A4 to IC50 for human 17,20-lyase.
For test [5], the system named is Cynomolgus monkey. The test can be described thus: Antiandrogenic activity in cynomolgus monkey assessed as serum DHEA level at 3 mg/kg, po after 5 hrs (reference value: 148 +/- 53%). Type of test: functional, Macaca fascicularis.
Test [6] concerns Cynomolgus monkey. The test can be described thus: Antiandrogenic activity in cynomolgus monkey assessed as serum testosterone level at 3 mg/kg, po after 2 hrs (reference value: 110 +/- 29%). It is filed as functional, Macaca fascicularis.
Test [7] relates to Cynomolgus monkey. The test can be described thus: Antiandrogenic activity in cynomolgus monkey assessed as serum testosterone level at 3 mg/kg, po after 5 hrs (reference value: 98 +/- 33%). It is filed as functional, Macaca fascicularis.
In test [8] the test system is Cynomolgus monkey. As to the kind of experiment: Antiandrogenic activity in cynomolgus monkey assessed as serum DHEA level at 3 mg/kg, po after 2 hrs (reference value: 116 +/- 95%). Type of test: functional, Macaca fascicularis.

Sequence of Cytochrome P450 3A4 (P08684 whole entry): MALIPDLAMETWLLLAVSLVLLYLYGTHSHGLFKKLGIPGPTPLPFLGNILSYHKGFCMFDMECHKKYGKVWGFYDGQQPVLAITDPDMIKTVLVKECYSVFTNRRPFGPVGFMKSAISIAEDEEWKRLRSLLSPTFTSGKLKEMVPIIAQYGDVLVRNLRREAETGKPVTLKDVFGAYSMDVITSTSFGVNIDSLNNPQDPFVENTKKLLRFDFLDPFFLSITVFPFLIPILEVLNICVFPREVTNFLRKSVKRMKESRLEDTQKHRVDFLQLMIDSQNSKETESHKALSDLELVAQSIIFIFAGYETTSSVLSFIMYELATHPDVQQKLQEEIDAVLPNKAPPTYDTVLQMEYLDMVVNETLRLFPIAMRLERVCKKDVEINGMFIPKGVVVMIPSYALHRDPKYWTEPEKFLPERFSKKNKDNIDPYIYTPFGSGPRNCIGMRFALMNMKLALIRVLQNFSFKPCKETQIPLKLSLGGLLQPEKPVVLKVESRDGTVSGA

For `CC(=O)Nc1ccc(-c2ccc(C(O)(c3c[nH]cn3)C(C)C)cc2)cc1` (racemic), the results for the half-inhibitory concentration (IC50) in test [1], in test [2] and in test [3] were 24 nM, 1000 nM and 120 nM, respectively.

In the case of `CC(=O)Nc1cccc(-c2ccc(C(O)(c3c[nH]cn3)C(C)C)cc2)n1` (racemic), the IC50 (commonly the midpoint of a concentration-inhibition curve) in test [1] is 53 nM; in test [2], above 10000 nM; in test [3], 36 nM.

Take `CC(=O)Nc1cccc(-c2ccc(C(O)(c3c[nH]cn3)C(C)C)cc2)c1` (racemic): the IC50 in test [1] was determined as 17 nM; in test [3], 24 nM.

For `CC(=O)Nc1cccc(-c2ccc([C@@](O)(c3c[nH]cn3)C(C)C)cc2)c1`, the values for the half-inhibitory concentration (IC50) in test [1] and in test [3] were 770 nM and 340 nM, respectively.

Consider `CCC(O)(c1ccc(-c2cccc(NC(C)=O)c2)cc1)c1c[nH]cn1` (racemic), for which the half-inhibitory concentration (IC50) was 25 nM in test [1], above 10000 nM in test [2] and 40 nM in test [3].

Consider `CC(C)C(O)(c1cccc(-c2ccc(Cl)cc2)c1)c1c[nH]cn1` (racemic), for which the IC50 in test [1] amounted to 19 nM; in test [2] it was 2400 nM; in test [3] it was 49 nM. Also, the Ratio IC50 in test [4] is 49.

Take `CC[C@](O)(c1ccc(-c2cccc(NC(C)=O)c2)cc1)c1c[nH]cn1`: the concentration for half-maximal inhibition (IC50) is 19 nM in test [1], above 10000 nM in test [2] and 22 nM in test [3]. Also, the Ratio IC50 in test [4] was above 300.

Regarding `COc1ccc(-c2cccc(C(O)(c3c[nH]cn3)C(C)C)c2)cc1` (racemic), the Ratio IC50 in test [4] was 15. Besides, the 50% inhibitory concentration (IC50) is 2000 nM in test [2] and 130 nM in test [3].

On to `CC(C)C(O)(c1ccc(-c2ccc(F)cc2)cc1)c1c[nH]cn1` (racemic), for which the Ratio IC50 in test [4] was 196. Also, the IC50 in test [2] worked out at 5300 nM; in test [3], 27 nM.

On to `CC(=O)Nc1cccc(-c2ccc(C(O)c3cnc[nH]3)cc2)c1` (racemic), for which the half-inhibitory concentration (IC50) in test [1] was 320 nM; in test [2] it was above 10000 nM; in test [3], 77 nM.

On to `CC(C)C(O)(c1ccc(-c2ccccc2)cc1)c1c[nH]cn1` (racemic), for which the IC50 in test [1] is 33 nM; in test [2] it was 3700 nM; in test [3], 33 nM. In addition, the Ratio IC50 in test [4] was 112.

Consider `CC(=O)Nc1cccc(-c2ccc([C@](O)(c3c[nH]cn3)C(C)C)cc2)n1`, for which the Ratio IC50 in test [4] was above 300.

`CC(=O)Nc1cccc(-c2ccc([C@@](O)(c3cnc[nH]3)C(C)C)cc2)n1`: the half-maximal inhibitory concentration (IC50) in test [1] is above 1000 nM; in test [2] it was above 10000 nM; in test [3] it was 92 nM.

On to `CC(=O)Nc1cccc(-c2ccc(C(O)(c3c[nH]cn3)C3CC3)cc2)c1` (racemic), for which the IC50 in test [1] came out at 81 nM; in test [2], 5500 nM; in test [3], 45 nM.

In the case of `CC(=O)Nc1cccc(-c2ccc(C(C)(O)c3c[nH]cn3)cc2)c1` (racemic), the IC50 in test [1] was 62 nM; in test [2], above 10000 nM; in test [3], 38 nM.

For the molecule `CC(=O)Nc1cccc(-c2ccc([C@](O)(c3cnc[nH]3)C(C)C)cc2)n1`, the IC50 in test [1] was 33 nM; in test [2], above 10000 nM; in test [3], 26 nM.

Consider `CC(C)C(O)(c1ccc(-c2ccc(Cl)cc2)cc1)c1c[nH]cn1` (racemic), for which the IC50 in test [1] worked out at 29 nM; in test [2], 7600 nM; in test [3] it was 28 nM. Besides, the Ratio IC50 in test [4] amounted to 271.

For the molecule `CC(=O)Nc1cccc(-c2ccc([C@](O)(c3c[nH]cn3)C(C)C)cc2)c1`, the concentration for half-maximal inhibition (IC50) was found to be 14 nM in test [1] and 26 nM in test [3]. Besides, the Activity in test [5] is reported as 13%; in test [6] it was 52%; in test [7], 23%; in test [8], 23%.

With `CNC(=O)Nc1cccc(-c2ccc(C(O)(c3c[nH]cn3)C(C)C)cc2)c1` (racemic), the concentration for half-maximal inhibition (IC50) came out at 24 nM in test [1], 5500 nM in test [2] and 21 nM in test [3].

Regarding `CC(C)C(O)(c1cccc(-c2ccc(F)cc2)c1)c1c[nH]cn1` (racemic), in test [4], the Ratio IC50 was found to be 111. The values for the 50% inhibitory concentration (IC50) in test [2] and in test [3] were 2100 nM and 19 nM, respectively.

Take `CC[C@@](O)(c1ccc(-c2cccc(NC(C)=O)c2)cc1)c1c[nH]cn1`: the IC50 in test [1] is 450 nM; in test [2], above 10000 nM; in test [3] it was 240 nM.

Take `CC(C)C(O)(c1ccc(-c2ccccn2)cc1)c1c[nH]cn1` (racemic): the IC50 was determined as 210 nM in test [1], 5200 nM in test [2] and 150 nM in test [3].

Turning to `CNC(=O)c1cccc(-c2ccc(C(O)(c3c[nH]cn3)C(C)C)cc2)c1` (racemic), the half-maximal inhibitory concentration (IC50) was determined as 49 nM in test [1], 8100 nM in test [2] and 44 nM in test [3].

In test [2], `COc1ccc2cc(C(O)(c3c[nH]cn3)C(C)C)ccc2c1` (racemic) gave a concentration for half-maximal inhibition (IC50) below 1000 nM.

Regarding `COc1ccc(-c2ccc(C(O)(c3c[nH]cn3)C(C)C)cc2)cc1` (racemic), the half-maximal inhibitory concentration (IC50) in test [1] was 120 nM; in test [2] it was 4900 nM; in test [3] it was 54 nM. Also, the Ratio IC50 in test [4] is 91.

In the case of `CNS(=O)(=O)c1cccc(-c2ccc(C(O)(c3cnc[nH]3)C(C)C)cc2)c1` (racemic), the IC50 was found to be 71 nM in test [1], 3300 nM in test [2] and 160 nM in test [3].
